Data published in ChEMBL document CHEMBL4725369, “Multicomponent Synthesis, Binding Mode, and Structure-Activity Relationship of Selective Histone Deacetylase 6 (HDAC6) Inhibitors with Bifurcated Capping Groups” (J Med Chem, 2020).
Each block holds one compound with its values, some of them ahead of it. Active and inactive are the calls of the source. The calls are words filed in the database; no cut-off is given here.

Key:
Histone deacetylase 1 = Histone deacetylase 1 (Homo sapiens, UniProt Q13547); assay: Inhibition of human recombinant HDAC1 using ZMAL (Z-Lys(Ac)-AMC) fluorogenic substrate incubated for 90 mins by fluorescence based assay
Chain of Histone deacetylase 1 (Q13547 whole entry): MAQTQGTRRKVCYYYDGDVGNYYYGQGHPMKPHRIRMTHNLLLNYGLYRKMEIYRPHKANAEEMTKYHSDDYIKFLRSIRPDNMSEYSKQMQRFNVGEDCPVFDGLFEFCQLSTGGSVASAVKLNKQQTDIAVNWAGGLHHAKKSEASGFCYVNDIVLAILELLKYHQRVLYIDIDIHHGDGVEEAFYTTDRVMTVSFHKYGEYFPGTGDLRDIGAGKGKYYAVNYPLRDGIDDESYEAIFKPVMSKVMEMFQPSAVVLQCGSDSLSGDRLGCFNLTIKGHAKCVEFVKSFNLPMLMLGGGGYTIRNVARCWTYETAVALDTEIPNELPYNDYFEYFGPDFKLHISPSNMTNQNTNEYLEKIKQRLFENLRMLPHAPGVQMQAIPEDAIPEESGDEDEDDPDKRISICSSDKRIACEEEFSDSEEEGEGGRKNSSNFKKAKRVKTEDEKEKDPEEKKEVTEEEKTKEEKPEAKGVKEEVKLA

[1] = target: T1, Protein deacetylase HDAC6 (Homo sapiens, UniProt Q9UBN7); assay: Inhibition of human recombinant HDAC6 using ZMAL (Z-Lys(Ac)-AMC) fluorogenic substrate incubated for 90 mins by fluorescence based assay
T1 sequence (Q9UBN7 whole entry): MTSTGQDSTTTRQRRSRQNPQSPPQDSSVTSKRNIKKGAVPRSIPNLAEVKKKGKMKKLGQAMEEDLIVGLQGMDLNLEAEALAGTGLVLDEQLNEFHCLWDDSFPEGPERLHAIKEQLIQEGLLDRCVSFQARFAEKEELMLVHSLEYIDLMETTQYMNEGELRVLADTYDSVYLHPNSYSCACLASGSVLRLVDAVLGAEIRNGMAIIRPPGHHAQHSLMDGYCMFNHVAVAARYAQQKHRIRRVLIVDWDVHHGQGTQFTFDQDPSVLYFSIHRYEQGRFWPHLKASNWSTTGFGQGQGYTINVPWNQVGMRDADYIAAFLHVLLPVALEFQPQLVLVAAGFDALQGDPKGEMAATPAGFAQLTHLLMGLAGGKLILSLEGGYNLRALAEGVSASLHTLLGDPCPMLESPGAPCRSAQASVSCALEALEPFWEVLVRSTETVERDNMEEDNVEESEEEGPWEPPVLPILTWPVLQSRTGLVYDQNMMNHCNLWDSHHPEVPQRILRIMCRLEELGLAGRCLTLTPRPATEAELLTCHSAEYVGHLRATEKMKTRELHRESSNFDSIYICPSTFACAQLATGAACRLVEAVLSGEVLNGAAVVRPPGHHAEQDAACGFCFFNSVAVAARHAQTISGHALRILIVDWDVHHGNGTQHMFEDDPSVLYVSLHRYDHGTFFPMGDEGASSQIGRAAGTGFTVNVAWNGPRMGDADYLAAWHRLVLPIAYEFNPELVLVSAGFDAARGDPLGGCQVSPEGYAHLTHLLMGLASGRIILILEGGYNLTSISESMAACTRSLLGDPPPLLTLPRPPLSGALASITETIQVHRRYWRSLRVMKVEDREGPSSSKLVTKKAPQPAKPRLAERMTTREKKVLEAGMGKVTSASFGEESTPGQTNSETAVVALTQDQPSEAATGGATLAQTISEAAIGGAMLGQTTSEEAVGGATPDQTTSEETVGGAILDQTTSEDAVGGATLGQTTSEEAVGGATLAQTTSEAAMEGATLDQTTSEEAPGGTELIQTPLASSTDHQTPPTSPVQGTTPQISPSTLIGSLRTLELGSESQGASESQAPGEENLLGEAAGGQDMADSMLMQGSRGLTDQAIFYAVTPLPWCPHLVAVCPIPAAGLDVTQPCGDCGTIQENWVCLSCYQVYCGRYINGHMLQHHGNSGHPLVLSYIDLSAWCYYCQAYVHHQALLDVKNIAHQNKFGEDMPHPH

Histone deacetylase 2 = Histone deacetylase 2 (Homo sapiens, UniProt Q92769); assay: Inhibition of human recombinant HDAC2 using ZMAL (Z-Lys(Ac)-AMC) fluorogenic substrate incubated for 90 mins by fluorescence based assay
Chain of Histone deacetylase 2 (Q92769 whole entry): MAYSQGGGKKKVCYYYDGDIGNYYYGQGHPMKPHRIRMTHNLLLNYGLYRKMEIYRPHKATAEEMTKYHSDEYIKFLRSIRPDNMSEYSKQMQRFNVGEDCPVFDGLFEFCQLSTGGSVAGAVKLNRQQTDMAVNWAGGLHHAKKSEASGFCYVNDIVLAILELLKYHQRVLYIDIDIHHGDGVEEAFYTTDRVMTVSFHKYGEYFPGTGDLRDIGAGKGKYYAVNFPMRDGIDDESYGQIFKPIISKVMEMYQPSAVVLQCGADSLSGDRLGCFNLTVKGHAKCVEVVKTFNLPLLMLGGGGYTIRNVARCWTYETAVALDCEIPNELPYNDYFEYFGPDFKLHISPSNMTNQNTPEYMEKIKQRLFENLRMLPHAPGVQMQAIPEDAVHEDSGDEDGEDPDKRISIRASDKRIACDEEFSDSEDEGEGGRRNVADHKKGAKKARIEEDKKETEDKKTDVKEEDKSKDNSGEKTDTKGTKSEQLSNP
Method in brief: (§1)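 Enzyme was incubated with compound and ZMAL substrate (21.43 μM stock in assay buffer) for 90 min at 37 °C. Trypsin development followed for 30 min at 37 °C, then fluorescence at ex 355/em 460 nm. Duplicates, at least two independent experiments.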

Histone deacetylase 3 = Histone deacetylase 3 (Homo sapiens, UniProt O15379); assay: Inhibition of human recombinant HDAC3 using ZMAL (Z-Lys(Ac)-AMC) fluorogenic substrate incubated for 90 mins by fluorescence based assay; method in brief: as §1
Chain of Histone deacetylase 3 (O15379 whole entry): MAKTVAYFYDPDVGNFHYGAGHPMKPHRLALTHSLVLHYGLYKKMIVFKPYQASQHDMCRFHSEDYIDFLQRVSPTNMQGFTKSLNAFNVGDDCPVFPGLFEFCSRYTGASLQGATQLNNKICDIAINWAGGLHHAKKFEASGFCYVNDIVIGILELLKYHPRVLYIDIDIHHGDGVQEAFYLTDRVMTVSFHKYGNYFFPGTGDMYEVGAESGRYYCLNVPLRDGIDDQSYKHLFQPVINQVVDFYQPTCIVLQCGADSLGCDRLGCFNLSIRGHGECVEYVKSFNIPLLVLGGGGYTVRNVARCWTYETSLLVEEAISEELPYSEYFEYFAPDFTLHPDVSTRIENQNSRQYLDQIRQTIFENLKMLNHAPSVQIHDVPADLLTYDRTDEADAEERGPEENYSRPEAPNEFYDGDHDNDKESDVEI

Histone deacetylase 4 = Histone deacetylase 4 (Homo sapiens, UniProt P56524); assay: Inhibition of human recombinant HDAC4 using Boc-Lys-(epsilon-Tfa)-AMC fluorogenic substrate incubated for 90 mins by fluorescence based assay
Chain of Histone deacetylase 4 (P56524 whole entry): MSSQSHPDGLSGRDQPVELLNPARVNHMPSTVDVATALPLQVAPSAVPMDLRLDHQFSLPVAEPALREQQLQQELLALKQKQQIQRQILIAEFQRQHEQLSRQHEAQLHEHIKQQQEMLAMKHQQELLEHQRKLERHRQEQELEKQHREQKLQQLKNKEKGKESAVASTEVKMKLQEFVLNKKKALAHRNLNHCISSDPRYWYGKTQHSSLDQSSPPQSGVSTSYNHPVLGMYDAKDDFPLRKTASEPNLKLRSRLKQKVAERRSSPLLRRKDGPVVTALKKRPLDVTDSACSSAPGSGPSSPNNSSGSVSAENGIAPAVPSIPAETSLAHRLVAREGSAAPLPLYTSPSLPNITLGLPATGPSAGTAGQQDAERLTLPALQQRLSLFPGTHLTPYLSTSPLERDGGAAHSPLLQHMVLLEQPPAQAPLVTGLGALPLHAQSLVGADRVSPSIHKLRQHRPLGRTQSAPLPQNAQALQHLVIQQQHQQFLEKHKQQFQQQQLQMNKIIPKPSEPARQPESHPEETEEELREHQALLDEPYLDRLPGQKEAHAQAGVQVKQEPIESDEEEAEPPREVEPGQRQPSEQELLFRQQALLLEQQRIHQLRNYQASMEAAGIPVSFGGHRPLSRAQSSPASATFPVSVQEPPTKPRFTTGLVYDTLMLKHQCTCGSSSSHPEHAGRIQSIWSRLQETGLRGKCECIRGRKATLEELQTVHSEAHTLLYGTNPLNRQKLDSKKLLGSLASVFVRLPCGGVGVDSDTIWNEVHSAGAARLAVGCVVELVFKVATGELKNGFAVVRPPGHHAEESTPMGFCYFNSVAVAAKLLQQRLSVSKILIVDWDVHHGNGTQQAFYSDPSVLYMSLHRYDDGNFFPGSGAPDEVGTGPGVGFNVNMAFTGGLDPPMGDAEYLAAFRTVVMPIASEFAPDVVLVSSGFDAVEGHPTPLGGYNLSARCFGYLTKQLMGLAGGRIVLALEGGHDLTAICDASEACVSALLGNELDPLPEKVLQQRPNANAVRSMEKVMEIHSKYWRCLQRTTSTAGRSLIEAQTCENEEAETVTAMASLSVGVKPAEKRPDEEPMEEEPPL
Method in brief: (§2)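 Human recombinant HDAC4 or HDAC8, 20 ng per well, in Tris-HCl pH 8.0 buffer with 1 mg/mL BSA. Enzyme was preincubated 5 min with inhibitor, then started with Boc-Lys(ε-Tfa)-AMC, 100 μM for HDAC4 or 60 μM for HDAC8. […] Fluorescence ex 355/em 460 nm was read 15 min later.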

Histone deacetylase 8 = target: T2, Histone deacetylase 8 (Homo sapiens, UniProt Q9BY41); assay: Inhibition of human recombinant HDAC8 using Boc-Lys-(epsilon-Tfa)-AMC fluorogenic substrate incubated for 90 mins by fluorescence based assay; method in brief: as §2
T2 sequence (Q9BY41 whole entry): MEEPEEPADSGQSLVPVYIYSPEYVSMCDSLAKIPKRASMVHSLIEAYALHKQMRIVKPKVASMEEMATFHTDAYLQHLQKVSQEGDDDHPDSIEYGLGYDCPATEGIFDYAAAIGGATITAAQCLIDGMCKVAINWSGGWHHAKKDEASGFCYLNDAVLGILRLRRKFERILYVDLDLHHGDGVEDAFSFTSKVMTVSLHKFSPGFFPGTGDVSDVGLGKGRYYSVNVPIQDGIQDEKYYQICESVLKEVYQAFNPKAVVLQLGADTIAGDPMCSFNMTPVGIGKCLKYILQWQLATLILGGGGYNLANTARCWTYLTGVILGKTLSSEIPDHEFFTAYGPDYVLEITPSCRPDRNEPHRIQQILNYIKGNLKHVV

[2] = Intrinsic clearance in human liver microsomes; assay type: ADME, Microsome
[3] = Intrinsic clearance in mouse liver microsomes; assay type: ADME, Microsome
[4] = target: T3, Protein deacetylase HDAC6 (Homo sapiens) (UniProt Q9UBN7); assay: Inhibition of HDAC6 in human HL60 cells assessed as induction of alpha-tubulin acetylation at 2.5 to 5 uM incubated for 24 hrs by immunoblot analysis; assay type: cell-based; details: HL-60, dose microM 2.5-5, time […]
T3 sequence (whole entry): T1 sequence (Q9UBN7 whole entry)

[5] = target: Class 1 histone deacetylase (Homo sapiens) (UniProt Q13547+O15379+Q92769+Q9BY41); assay: Inhibition of class-1 HDAC in human HL60 cells assessed as induction of histone H3 acetylation at 2.5 to 5 uM incubated for 24 hrs by immunoblot analysis; assay type: cell-based; details: HL-60, dose microM 2.5-5, time […]
TALL-1 = assay: Cytotoxicity in human TALL-1 cells assessed as reduction in cell viability incubated for 72 hrs by cell-Titer-Glo luminescent cell viability assay; assay type: cell-based; details: TALL-1, 72 h
Method in brief: (§3)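 Leukaemia lines kept in RPMI 1640 with 20% FCS (SUP-B15 in McCoy's 5A with 20% FCS). Compound dispensed digitally at increasing concentrations from 1 μM to 50 μM. Viability read by CellTiter-Glo luminescence after 72 h. Raw data were normalized to controls and IC50 was fitted by sigmoid nonlinear regression.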

CCRF-HSB-2 [6] = assay: Cytotoxicity in human CCRF-HSB-2 cells assessed as reduction in cell viability incubated for 72 hrs by cell-Titer-Glo luminescent cell viability assay; assay type: cell-based; details: CCRF-HSB-2, 72 h; method in brief: as §3
MOLT-4 = assay: Cytotoxicity in human MOLT-4 cells assessed as reduction in cell viability incubated for 72 hrs by cell-Titer-Glo luminescent cell viability assay; assay type: cell-based; details: MOLT-4, 72 h
Method in brief: (§4)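 Cells were exposed in 384-well format to a digitally dispensed concentration series of 1–50 μM. Viability was read by CellTiter-Glo luminescence after 72 h. Data were normalized to controls, and IC50 came from nonlinear regression of a sigmoid dose curve. K562 was maintained in RPMI 1640 with 10% FCS at 37 °C and 5% CO2. MOLT-4 was maintained in RPMI 1640 with 20% FCS.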

Jurkat = assay: Cytotoxicity in human Jurkat cells assessed as reduction in cell viability incubated for 72 hrs by cell-Titer-Glo luminescent cell viability assay; assay type: cell-based; method in brief: as §3
SUP-B15 = assay: Cytotoxicity in human SUP-B15 cells assessed as reduction in cell viability incubated for 72 hrs by cell-Titer-Glo luminescent cell viability assay; assay type: cell-based; details: SUP-B15, 72 h; method in brief: as §3
K562 = assay: Cytotoxicity in human K562 cells assessed as reduction in cell viability incubated for 72 hrs by cell-Titer-Glo luminescent cell viability assay; assay type: cell-based; details: K562, 72 h; method in brief: as §4
HL-60 [7] = assay: Induction of apoptosis in human HL-60 cells at 2.5 to 5 uM incubated for 24 hrs by Annexin V and PI staining based FACS analysis; assay type: cell-based; details: hl-60, 24 h, dose 2.5-5 µM
Method in brief: (§5)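 HL60 cells in RPMI 1640 with 10% FCS at 37°C, 5% CO2. Cells were exposed to test compound at 2.5 or 5 μM, alone or combined with bortezomib, for 24 h. Annexin V/propidium iodide staining was read by FACS; n=3, with paired two-tailed Student's t-test.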

HL-60 [8] = assay: Potentiation of bortezomib-induced apoptosis in human HL-60 cells assessed as increase in number of late apoptotic/dead cells at 2.5 to 5 uM incubated for 24 hrs in presence of 0.6 to 1.2 nM bortezomib- by Annexin V and PI staining based FACS analysis; assay type: functional, cell-based; details: dose microM 2.5-5, time […]; method in brief: as §5
CCRF-HSB-2 [9] = assay: Cytotoxicity in human CCRF-HSB-2 cells assessed as reduction in cell viability at 2.5 to 5 uM incubated for 72 hrs by cell-Titer-Glo luminescent cell viability assay; assay type: cell-based; details: ccrf-hsb-2, 72 h, dose 2.5-5 µM
Method in brief: (§6)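 HSB-2 cells in RPMI 1640 with 20% FCS on a semi-automated combination platform. Test compound was fixed at 2.5 or 5 μM, alone or with chemotherapeutics and glucocorticoids dispensed at 10 nM-25 μM. Viability read by CellTiter-Glo luminescence after 72 h.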

CCRF-HSB-2 [10] = assay: Potentiation of epirubicin-induced cytotoxicity in human CCRF-HSB-2 cells assessed as reduction in cell viability at 2.5 to 5 uM incubated for 72 hrs in presence of 10 nM epirubicin1 by cell-Titer-Glo luminescent cell viability assay; assay type: functional, cell-based; details: dose microM 2.5-5, time 72.0 hrs; method in brief: as §6
CCRF-HSB-2 [11] = assay: Potentiation of […]-induced cytotoxicity in human CCRF-HSB-2 cells assessed as reduction in cell viability at 2.5 to 5 uM incubated for 72 hrs in presence of 10 nM daunorubicin by cell-Titer-Glo luminescent cell viability assay; assay type: functional, cell-based; details: dose microM 2.5-5, time 72.0 hrs; method in brief: as §6

SMILES: CCCCC(NCc1ccc(C(=O)NO)cc1)c1nnnn1Cc1ccccc1 (stereo not drawn)
IC50 (Histone deacetylase 1): 2010 nM
IC50 [1]: 120 nM

SMILES: Cc1ccccc1C(=O)N(Cc1ccc(C(=O)NO)cc1)Cc1nnnn1C1CCCCC1
IC50 (Histone deacetylase 1): 3030 nM
IC50 [1]: 60 nM

SMILES: O=C(NO)c1ccc(CNC(c2ccccc2)c2nnnn2C2CCCCC2)cc1 (stereo not drawn)
IC50 (Histone deacetylase 1): 4060 nM
IC50 [1]: 120 nM

SMILES: O=C(NO)c1ccc(CNC(c2ccccc2)c2nnnn2Cc2ccccc2)cc1 (stereo not drawn)
IC50 (Histone deacetylase 1): 3370 nM
IC50 [1]: 100 nM

SMILES: O=C(NO)c1ccc(CN(Cc2nnnn2C2CCCCC2)C(=O)c2ccccc2)cc1
IC50 (Histone deacetylase 1): 2370 nM
IC50 [1]: 70 nM

SMILES: CC(C)(C)n1nnnc1CNCc1ccc(C(=O)NO)cc1
IC50 (Histone deacetylase 1): 8240 nM
IC50 [1]: 330 nM

SMILES: O=C(NO)c1ccc(CNCc2nnnn2C2CCCCC2)cc1
IC50 (Histone deacetylase 1): 2060 nM
IC50 [1]: 120 nM

Further lines, with some results ahead:

IC50 (Histone deacetylase 1): 5180 nM
IC50 [1]: 30 nM
IC50 (Histone deacetylase 2): 2260 nM
IC50 (Histone deacetylase 3): 8480 nM
IC50 (Histone deacetylase 4): 55400 nM
IC50 (Histone deacetylase 8): 14700 nM
CLint [2]: 30 µL/min/mg
CLint [3]: 26 µL/min/mg
inhibition [4]: Active
inhibition [5]: inactive
SMILES: O=C(NO)c1ccc(CN(Cc2nnnn2Cc2ccccc2)C(=O)c2ccccc2C(F)(F)F)cc1
IC50 (TALL-1): 49400 nM
IC50 (CCRF-HSB-2 [6]): 51800 nM
IC50 (MOLT-4): 42400 nM
IC50 (Jurkat): 32100 nM
IC50 (SUP-B15): 22500 nM
IC50 (K562): 41600 nM
Activity (HL-60 [7]): Non-Toxic
Activity (HL-60 [8]): Active
Activity (CCRF-HSB-2 [9]): Non-Toxic
Activity (CCRF-HSB-2 [10]): Active
Activity (CCRF-HSB-2 [11]): Active

IC50 (Histone deacetylase 1): 2450 nM
IC50 [1]: 100 nM
SMILES: O=C(NO)c1ccc(CNCc2nnnn2Cc2ccccc2)cc1

IC50 (Histone deacetylase 1): 900 nM
IC50 [1]: 80 nM
SMILES: Cc1cc(C)cc(C(=O)N(Cc2ccc(C(=O)NO)cc2)Cc2nnnn2Cc2ccccc2)c1

IC50 (Histone deacetylase 1): 1780 nM
IC50 [1]: 320 nM
SMILES: CC(C)c1ccc(C(=O)N(Cc2ccc(C(=O)NO)cc2)Cc2nnnn2Cc2ccccc2)cc1

IC50 (Histone deacetylase 1): 1240 nM
IC50 [1]: 30 nM
SMILES: O=C(NO)c1ccc(CN(Cc2nnnn2Cc2ccccc2)C(=O)c2ccccc2)cc1
